Assay results gathered from unrelated publications.
Protocols differ between the studies behind these lines. ≈ marks a conversion by molar mass, not a printed value.

O=C1C(O)=C([C@H]2CC[C@H](c3ccc(Cl)cc3)CC2)C(=O)c2ccccc21  EC50 (Plasmodium falciparum; parasite growth, SYBR Green; 3D7): 0.00045 µM
N.N.[Cl][Pt][Cl]  GI50 (COLO 205; cell growth or viability, ATP luminescence): 6.8 µg/mL
CONC(=O)OC(c1ccccc1)c1cccc(C(C)C(=O)NOC)c1 (stereo not shown)  IC50 (FM3A; cell growth or viability; 48 h): 10 µM
Cc1sc(CNCCCNc2cc(=O)c3ccccc3[nH]2)c(I)c1C  EC50 (Plasmodium falciparum; parasite growth, SYBR Green; 3D7): 0.339 µM
CO[C@H]1/C=C/O[C@@]2(C)Oc3c(C)c(O)c4c(O)c(c(/C=N/N5CCN(C)CC5)c(O)c4c3C2=O)NC(=O)/C(C)=C\C=C\[C@H](C)[C@H](O)[C@@H](C)[C@@H](O)[C@@H](C)[C@H](OC(C)=O)[C@@H]1C  MIC (Mycolicibacterium aurum; microbial growth, agar dilution): 0.78 µg/mL (≈ 0.948 µM)
CC(C(=O)NCCc1ccccc1)c1cccc(C(OC(=O)NCCc2ccccc2)c2ccccc2)c1 (stereo not shown)  IC50 (FM3A; cell growth or viability; 48 h): 13 µM
CCc1ccc(C2=NC(=Cc3ccc(CCCCCCCCCC(C)O)[nH]3)C(OC)=C2)[nH]1 (stereo not shown)  IC50 (Plasmodium falciparum; parasite growth; 7G8; drug-resistant strain, blood stage): 0.024 µM
CCCCCCCCCCOc1cc2c(O)c(C(=O)OCC)cnc2cc1OCC  IC50 (Plasmodium falciparum; parasite growth, SYBR Green; DD2; blood stage): < 0.0057 µM
C[C@@]1(O)CC[C@@]2(C)[C@@H](CC[C@@H]3[C@@H]2CC[C@]2(C)[C@@H]([N+](=O)[O-])CC[C@@H]32)C1  ED50 (6 Hz seizures; mouse; intraperitoneal): 8.8 mg/kg
CCc1nc2nc(C)cc(Nc3cc(C)cc(C)c3)n2n1  EC50 (Plasmodium falciparum; parasite growth, SYBR Green; 3D7): 0.0965 µM
C[C@]12CC[C@H](O)C[C@@H]1CC[C@@H]1[C@@H]2CC[C@]2(C)[C@@H]([N+](=O)[O-])CC[C@@H]12  ED50 (6 Hz seizures; mouse; intraperitoneal): 83 mg/kg
CC(C(=O)NCC1CCCCC1)c1cccc(C(OC(=O)NCC2CCCCC2)c2ccccc2)c1 (stereo not shown)  IC50 (L1210; cell growth or viability; 48 h): 11 µM
CCOc1cccc(=O)c2c(C)n(Cc3ccc(Cl)cc3)c(C)c12  EC50 (Plasmodium falciparum; parasite growth, SYBR Green; 3D7): 0.59 µM
